This is an account of results in ChEMBL document CHEMBL3217641, “Structure-function study of gemini derivatives with two different side chains at C-20, Gemini-0072 and Gemini-0097” (Medchemcomm, 2011).

A word on the IC50: it is the concentration at which inhibition is half-maximal. Read a high IC50 as weaker potency. One may read the EC50 as the concentration at which the effect is half-maximal. The low end stands for greater potency, the high end for weaker potency.

Each structure is given as a SMILES string.

Experiment [1] can be described thus: Antiproliferative activity against ER negative human MCF10DCIS.com cells after 3 days by [3H]thymidine uptake assay relative to 1alpha,25(OH)2D3.
Experiment [2] in a line: Antiproliferative activity against ER positive human MCF10CA1a cells after 3 days by [3H]thymidine uptake assay. Type of experiment: functional.
Experiment [3] is described as follows: Antiproliferative activity against ER positive human MCF10CA1a cells after 3 days by [3H]thymidine uptake assay relative to 1alpha,25(OH)2D3. The class given is functional.
Experiment [4] is described as follows: Antiproliferative activity against ER positive human MCF10AT1 cells after 3 days by [3H]thymidine uptake assay relative to 1alpha,25(OH)2D3. The class given is functional.
In experiment [5] the target is T1, Vitamin D3 receptor A (Danio rerio, UniProt Q9PTN2).
T1 sequence (Q9PTN2 whole entry): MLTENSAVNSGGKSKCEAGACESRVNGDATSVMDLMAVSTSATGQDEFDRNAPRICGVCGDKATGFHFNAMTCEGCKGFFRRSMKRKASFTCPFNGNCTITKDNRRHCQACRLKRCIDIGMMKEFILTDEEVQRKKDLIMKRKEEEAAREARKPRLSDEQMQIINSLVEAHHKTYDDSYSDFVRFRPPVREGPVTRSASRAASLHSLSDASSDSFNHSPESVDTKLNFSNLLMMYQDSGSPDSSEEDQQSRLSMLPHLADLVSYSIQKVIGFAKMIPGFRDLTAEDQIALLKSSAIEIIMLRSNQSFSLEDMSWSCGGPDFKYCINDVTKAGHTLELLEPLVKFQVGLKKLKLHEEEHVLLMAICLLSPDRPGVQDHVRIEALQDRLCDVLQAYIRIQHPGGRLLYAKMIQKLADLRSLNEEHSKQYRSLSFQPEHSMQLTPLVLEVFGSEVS
As to the kind of experiment: Agonist activity at zebrafish gal4-VDR LBD expressed in human MCF7 cells by luciferase reporter gene based transactivation assay. Type of experiment: cell-based. The procedure, abridged:
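MCF-7 cells (10^5/well) were grown overnight in phenol red-free DMEM with 10% charcoal-treated FBS and 0.6 μg/ml insulin. They were transfected with jetPEI using Gal4DBD-zVDR(156–453) (25 ng), ptk-LUC reporter (250 ng) and β-galactosidase control (50 ng). After 10 h, ligand at 0.1–100 nM or DMSO solvent was added. After 24 h, luciferase was read, normalized to β-gal, in triplicate.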
Background: A reporter such as luciferase makes a cellular process visible.

A short description of experiment [6]: Antiproliferative activity against ER negative human MCF10DCIS.com cells after 3 days by [3H]thymidine uptake assay.
Experiment [7] can be described thus: Antiproliferative activity against ER positive human MCF10AT1 cells after 3 days by [3H]thymidine uptake assay. The class given is functional.
For experiment [8], the target named is T2, Vitamin D3 receptor A (Danio rerio) (UniProt Q9PTN2).
T2 sequence (whole entry): T1 sequence (Q9PTN2 whole entry)
The experiment is described as follows: Agonist activity at zebrafish gal4-VDR LBD expressed in human MCF7 cells by luciferase reporter gene based transactivation assay relative to 1alpha,25(OH)2D3. The conditions noted are these: tested as the 2H-labelled form. The class given is cell-based. The procedure, abridged:
(§1)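 Transient transfection of MCF-7 cells (10^5/well, grown overnight in phenol red-free DMEM with 10% charcoal-treated FBS, gentamicin, insulin) with Gal4DBD-zVDR(156–453), ptk-LUC reporter, β-galactosidase control and carrier plasmid via jetPEI. After 10 h, ligands at 0.1, 1, 10, 100 nM versus DMSO solvent for 24 h. Luciferase normalized to β-galactosidase; triplicates, mean and S.D.; EC50 derived.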

The target of experiment [9] is T2, Vitamin D3 receptor A (Danio rerio). As to the kind of experiment: Agonist activity at zebrafish gal4-VDR LBD expressed in human MCF7 cells by luciferase reporter gene based transactivation assay relative to parental gemini. The conditions noted are these: tested as the 2H-labelled form. Type of experiment: cell-based. The method in brief: as §1

Turning to `[2H]C([2H])([2H])C(O)(CCC[C@@H](CC#CC(O)(C(F)(F)F)C(F)(F)F)[C@H]1CC[C@H]2/C(=C/C=C3C[C@H](O)C[C@@H](O)C3)CCC[C@]12C)C([2H])([2H])[2H]`, the “fold change (FC)” value in experiment [1], in experiment [3] and in experiment [4] was 10 throughout. Also, the IC50 in experiment [2] was determined as 0.09 nM; in experiment [6], 0.23 nM; in [7], 0.23 nM. In [5], this molecule came in with an EC50 of 0.15 nM.

On to `CC(C)(O)CCC[C@@H](CC#CC(O)(C(F)(F)F)C(F)(F)F)[C@H]1CC[C@H]2/C(=C/C=C3C[C@H](O)C[C@@H](O)C3)CCC[C@]12C`, for which the fold change (FC) in experiment [8] stood at 36; in experiment [9], 8.

With `C=C1/C(=C\C=C2/CCC[C@]3(C)[C@@H](C(CCCC(C)(C)O)CCCC(C)(C)O)CC[C@@H]23)C[C@H](O)C[C@H]1O`, the EC50 in [5] turned out to be 1.2 nM.

Regarding `[2H]C([2H])([2H])C(O)(CCC[C@H](CC#CC(O)(C(F)(F)F)C(F)(F)F)[C@H]1CC[C@H]2/C(=C/C=C3C[C@H](O)C[C@@H](O)C3)CCC[C@]12C)C([2H])([2H])[2H]`, the “fold change (FC)” value in experiment [1], in experiment [3] and in [4] was 10 throughout. The IC50 in experiment [2] was 0.15 nM; in experiment [6] it was 0.36 nM; in [7], 0.51 nM. This molecule also yielded an EC50 in experiment [5] of 0.25 nM.

Take `CC(C)(O)CCC[C@H](CC#CC(O)(C(F)(F)F)C(F)(F)F)[C@H]1CC[C@H]2/C(=C/C=C3C[C@H](O)C[C@@H](O)C3)CCC[C@]12C`: the fold change (FC) in experiment [8] turned out to be 22; in experiment [9], 5.
